According to ChEMBL document CHEMBL1151197, “Molecular-targeted antitumor agents: the Saururus cernuus dineolignans manassantin B and 4-O-demethylmanassantin B are potent inhibitors of hypoxia-activated HIF-1” (J Nat Prod, 2004):
Activity calls are given as the source filed them. No cut-off for these calls is given here.

What was measured:
Assay type in all cases: cell-based
T47D [1] = experiment: Inhibition of hypoxia-induced VEGF production in human T47D cells after 16 hrs by ELISA
Summary of the method: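 T47D cells at 3 × 10^4 cells/well, 30 min compound pretreatment, then 16 h hypoxia (1% O2). Secreted VEGF measured in conditioned medium by sandwich ELISA (OD450, 540 nm correction) against a standard curve. Values normalized to viable cell number from Neutral Red uptake (OD540 minus 630 nm, cell-number standard curve). Quadruplicate; mean ± SEM; ANOVA with Fisher's PLSD.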

[2] = molecular target: T1, Hypoxia inducible factors; HIF-1-alpha, HIF-2-alpha (Homo sapiens, UniProt Q16665+Q99814); experiment: Inhibition of 1,10-phenathroline-induced HIF1 activation in human T47D cells after 16 hrs at >=30 nM by pTK-HRE3-luciferase reporter gene assay; set-up: scale not given: the % may be the effect or the level left
Summary of the method: (§1)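 T47D cells electroporated with pTK-HRE3-luc (140 V, 70 ms, 1 pulse), plated 4.5 × 10^4 cells/well, after 24 h given a dilution series for 30 min at 37 °C, then 10 µM 1,10-phenanthroline for 16 h at 37 °C. Luciferase read from cell lysates; quadruplicate wells. Specificity counter-screen used pGL3-Control-transfected cells.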

[3] = molecular target: T1, Hypoxia inducible factors; HIF-1-alpha, HIF-2-alpha; experiment: Inhibition of 1,10-phenathroline-induced HIF1 activation in human T47D cells after 16 hrs at >=10 nM by pTK-HRE3-luciferase reporter gene assay; set-up: scale not given: the % may be the effect or the level left; summary of the method: as §1
[4] = molecular target: T1, Hypoxia inducible factors; HIF-1-alpha, HIF-2-alpha; experiment: Inhibition of hypoxia-induced HIF1 activation in human T47D cells after 16 hrs by pTK-HRE3-luciferase reporter gene assay
Summary of the method: (§2)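 Reporter: T47D cells electroporated with pTK-HRE3-luc (140 V, 70 ms, 1 pulse), plated 4.5 × 10^4 cells/well, after 24 h pretreated with serial dilutions for 30 min at 37 °C, then hypoxia (1% O2/5% CO2/94% N2) for 16 h at 37 °C. Luciferase read from lysates; triplicate wells, means ± SD. pGL3-Control cells run as counter-screen.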

[5] = molecular target: T1, Hypoxia inducible factors; HIF-1-alpha, HIF-2-alpha; experiment: Inhibition of hypoxia-induced HIF1 activation in human T47D cells at 100 nM after 16 hrs by pTK-HRE3-luciferase reporter gene assay; summary of the method: as §2
T47D [6] = experiment: Inhibition of hypoxia-induced nuclear HIF1 beta level in human T47D cells at 10 to 100 nM preincubated for 30 mins before addition of hypoxia measured after 4 hrs by Western blotting
Summary of the method: (§3)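 Seeded at 1.7 × 10^5 cells/cm2 overnight, T47D cells got 10 or 100 nM for 30 min, then 4 h of hypoxia or 10 µM 1,10-phenanthroline at 37 °C. Nuclear extracts prepared by NP-40 lysis and 500 mM KCl extraction, separated on 7% SDS-PAGE. Blots probed with anti-HIF-1α (1:500), stripped, reprobed for HIF-1β (1:1500); ABC/ECL detection, Ponceau-S loading check.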

[7] = molecular target: T1, Hypoxia inducible factors; HIF-1-alpha, HIF-2-alpha; experiment: Inhibition of hypoxia-induced HIF1 activation in human T47D cells at 10 nM after 16 hrs by pTK-HRE3-luciferase reporter gene assay; summary of the method: as §2
T47D [8] = experiment: Inhibition of 1,10-phenathroline-induced nuclear HIF1 beta level in human T47D cells at 10 to 100 nM preincubated for 30 mins before addition of 1,10-phenathroline measured after 4 hrs by Western blotting; summary of the method: as §3
[9] = molecular target: Hypoxia-inducible factor 1-alpha (Homo sapiens) (UniProt Q16665); experiment: Inhibition of hypoxia-induced nuclear HIF1 alpha level in human T47D cells at 10 to 100 nM preincubated for 30 mins before addition of hypoxia measured after 4 hrs by Western blotting; summary of the method: as §3
[10] = molecular target: Hypoxia-inducible factor 1-alpha (Homo sapiens) (UniProt Q16665); experiment: Inhibition of 1,10-phenathroline-induced nuclear HIF1 alpha level in human T47D cells at 10 to 100 nM preincubated for 30 mins before addition of 1,10-phenathroline measured after 4 hrs by Western blotting; summary of the method: as §3

Chain of Hypoxia-inducible factor 1-alpha (Homo sapiens) (Q16665 whole entry, looked up): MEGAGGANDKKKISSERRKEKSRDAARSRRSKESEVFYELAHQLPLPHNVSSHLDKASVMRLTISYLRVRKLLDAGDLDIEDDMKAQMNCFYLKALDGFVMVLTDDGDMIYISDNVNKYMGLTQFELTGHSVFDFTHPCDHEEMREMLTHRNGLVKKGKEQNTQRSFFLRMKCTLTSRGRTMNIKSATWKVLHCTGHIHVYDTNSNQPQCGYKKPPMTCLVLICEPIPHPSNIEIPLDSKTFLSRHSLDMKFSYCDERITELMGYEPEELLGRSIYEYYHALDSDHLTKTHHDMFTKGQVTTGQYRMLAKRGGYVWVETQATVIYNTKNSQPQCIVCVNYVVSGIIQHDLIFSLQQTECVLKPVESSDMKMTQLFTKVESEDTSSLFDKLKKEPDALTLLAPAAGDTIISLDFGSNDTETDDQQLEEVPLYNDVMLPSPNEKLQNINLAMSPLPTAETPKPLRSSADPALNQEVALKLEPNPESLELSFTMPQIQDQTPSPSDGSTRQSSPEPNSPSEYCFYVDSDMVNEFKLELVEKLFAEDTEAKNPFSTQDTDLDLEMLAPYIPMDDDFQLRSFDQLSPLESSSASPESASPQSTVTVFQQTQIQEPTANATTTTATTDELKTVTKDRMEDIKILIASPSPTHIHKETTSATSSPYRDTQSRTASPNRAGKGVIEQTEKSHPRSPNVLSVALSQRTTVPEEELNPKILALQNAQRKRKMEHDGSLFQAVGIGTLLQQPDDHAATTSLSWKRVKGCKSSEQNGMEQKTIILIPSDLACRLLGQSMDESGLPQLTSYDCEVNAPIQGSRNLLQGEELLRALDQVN

In the case of COc1cc([C@@H](O)[C@@H](C)Oc2ccc([C@H]3O[C@H](c4ccc(O[C@H](C)[C@H](O)c5ccc6c(c5)OCO6)c(OC)c4)[C@H](C)[C@H]3C)cc2OC)ccc1O (mixture of isomers) [4-O-DEMETHYLMANASSANTIN B], the Activity (T47D [1]) is reported as “Active”, the Activity [2] is reported as less than 50% and the Activity [3] is reported as less than 50%. The IC50 [4] was 0.03 µM and the Activity [5] was “Active”.

For COc1ccc([C@@H](O)[C@@H](C)Oc2ccc([C@H]3O[C@H](c4ccc(O[C@H](C)[C@H](O)c5ccc6c(c5)OCO6)c(OC)c4)[C@H](C)[C@H]3C)cc2OC)cc1OC (relative stereo) [MANASSANTIN B], the Activity (T47D [1]) was “Active”, the Activity [2] was less than 50% and the Activity [3] was less than 50%. The IC50 [4] was 0.003 µM, the Activity (T47D [6]) was “inactive” and the Activity [7] was “Active”. The Activity (T47D [8]) was “inactive”, the Activity [9] was “Active” and the Activity [10] was “inactive”.
